For orientation: T/C means the result in the treated group divided by that in the control group, in per cent.

Data on one molecule can be found in ChEMBL document CHEMBL1125226, “Antineoplastic activity of didemnin congeners: nordidemnin and modified chain analogues” (1991).

SMILES strings stand for the structures.

Common to all, as to assay type: functional, Mus musculus
The subject of assay [1] is B16. In words: Antitumor activity against B16 melanoma from B6 D2 F1 female mice(T/C) as median survival time of treated mice (T) over that of control mice (C) at a dose of 0.03 mg/kg/day (repeated ip injections, day 1-9). The settings on record: route intraperitoneal. The gist of the method: (§1)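 B16 melanoma homogenate (1 g tumor in 9 mL 0.9% saline), 0.5 mL implanted ip on day 0 in B6D2F1 female mice (C57BL/6 ♀ × DBA/2 ♂). Treatment ip once daily from day 1 to day 9. Toxicity scored as survivors on day 5. Median survival recorded and T/C computed as treated/control median survival, ≥125% significant.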

For assay [2], the system named is B16. The experiment in a line: Antitumor activity against B16 melanoma from B6 D2 F1 female mice(T/C) as median survival time of treated mice (T) over that of control mice (C) at a dose of 0.50 mg/kg/day (repeated ip injections, day 1-9). Particulars: route intraperitoneal. In outline: as §1
For assay [3], the system named is B16. The experiment in a line: Antitumor activity against B16 melanoma from B6 D2 F1 female mice(T/C) was evaluated from the median survival time of treated mice (T) over that of control mice (C) at a dose of 0.03 mg/kg/day. The gist of the method:
(§2)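 B6D2F1 female mice (C57BL/6 ♀ × DBA/2 ♂) implanted ip on day 0 with 0.5 mL of B16 tumor suspension (1 g homogenized in 9 mL 0.9% saline). Dosing ip on days 1, 5 and 9. Day-5 survivors give toxicity. Median survival of treated vs control mice gives T/C%, with ≥125% significant.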

Assay [4] concerns B16. In words: Antitumor activity against B16 melanoma from B6 D2 F1 female mice(T/C) was evaluated from the median survival time of treated mice (T) over that of control mice (C) at a dose of 0.06 mg/kg/day. The gist of the method: as §2
In assay [5] the test system is B16. In words: Antitumor activity against B16 melanoma from B6 D2 F1 female mice evaluated as the number of survivors on day 5 at a dose of 0.25 mg/kg/day (repeated ip injections, day 1-9). The settings on record: route intraperitoneal. The gist of the method: as §1
The test system of assay [6] is B16. In words: Antitumor activity against B16 melanoma from B6 D2 F1 female mice as average weight change of animals between day 1 and day 5 after tumor implementation at a dose of 0.03 mg/kg/day (repeated ip injections, day 1-9). The settings on record: route intraperitoneal. In outline: (§3)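 B6D2F1 female mice (C57BL/6 × DBA/2) were implanted ip on day 0 with 0.5 mL of B16 suspension (1 g tumor homogenized in 9 mL 0.9% saline). Ip treatment was given once daily, day 1 to day 9. Body weight was recorded on days 1 and 5 after implantation, and the mean change per group was reported.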

The test system of assay [7] is B16. In words: Antitumor activity against B16 melanoma from B6 D2 F1 female mice as average weight change of animals between day 1 and day 5 after tumor implementation at a dose of 0.50 mg/kg/day (repeated ip injections, day 1-9). Particulars: route intraperitoneal. The gist of the method: as §3
In assay [8] the test system is B16. In words: Antitumor activity against B16 melanoma from B6 D2 F1 female mice evaluated as average weight change of animals between day 1 and day 5 after tumor implementation at a dose of 0.03 mg/kg/day. In outline: (§4)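 B16 melanoma in B6D2F1 female mice: 0.5 mL of tumor homogenate (1 g in 9 mL 0.9% saline) was given ip on day 0. Ip dosing was on days 1, 5 and 9. The readout was the average body weight change between day 1 and day 5 after tumor implantation.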

Assay [9] has as its system B16. The experiment in a line: Antitumor activity against B16 melanoma from B6 D2 F1 female mice evaluated as average weight change of animals between day 1 and day 5 after tumor implementation at a dose of 0.06 mg/kg/day. In outline: as §4
Assay [10] deals with B16. The experiment in a line: Antitumor activity against B16 melanoma from B6 D2 F1 female mice evaluated as the number of survivors on day 5 at a dose of 0.03 mg/kg/day. In outline: as §2
Assay [11] concerns B16. In words: Antitumor activity against B16 melanoma from B6 D2 F1 female mice evaluated as average weight change of animals between day 1 and day 5 after tumor implementation at a dose of 1 mg/kg/day. In outline: as §4
The test system of assay [12] is B16. In words: Antitumor activity against B16 melanoma from B6 D2 F1 female mice evaluated as Median survival time of treated mice at a dose of 0.06 mg/kg/day (repeated ip injections, day 1-9). Particulars: route intraperitoneal. The gist of the method: as §1
In assay [13] the test system is L1210. In words: Antitumor activity against L1210 Lymphoid Leukemia from CDF1 female mice as Median survival time of treated mice at a dose of 0.50 mg/kg/day. The gist of the method:
(§5)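 L1210 leukemia, 10⁵ cells ip on day 0 into CDF1 female mice (BALB/c ♀ × DBA/2 ♂). Drug in 2% methanol given ip on days 1, 5 and 9, 10 mice per group. Survivors and body weight recorded on days 1 and 5, with toxicity as survivors on day 5. Deaths followed for 30 days. T/C = treated/control median survival time, significant at ≥125%.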

Assay [14] deals with L1210. The experiment in a line: Antitumor activity against L1210 Lymphoid Leukemia from CDF1 female mice (T/C) as median survival time of treated mice (T) over that of control mice (C) at a dose of 0.50 mg/kg/day. The gist of the method: as §5
Assay [15] concerns L1210. In words: Antitumor activity against L1210 Lymphoid Leukemia from CDF1 female mice as average weight change of animals between day 1 and day 5 after tumor implementation at a dose of 1.0 mg/kg/day. The gist of the method:
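CDF1 female mice (BALB/c × DBA/2) received 10⁵ L1210 cells ip on day 0. Drug was dissolved in 2% methanol and given ip on days 1, 5 and 9, to 10 mice per group. Weights were taken on days 1 and 5, and the mean change was reported.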

The test system of assay [16] is P388. In words: Average weight change of animals between day 1 and day 5 after tumor implementation at a dose of 0.75 mg/kg/day. In outline: (§6)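 P388 leukemia: CDF1 female mice were inoculated ip with 10⁶ cells on day 0. Treatment in 2% methanol was given ip on days 1, 5 and 9, with 10 mice per group and a larger control group. Body weight was recorded on days 1 and 5 post-implant, and the average change was reported.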

For assay [17], the system named is P388. The experiment in a line: Average weight change of animals between day 1 and day 5 after tumor implementation at a dose of 1 mg/kg/day. In outline:
as §6

The test system of assay [18] is P388. In words: Antitumor activity against P388 Leukemia from CDF1 female mice evaluated as the number of survivors on day 5 at a dose of 0.06 mg/kg/day. In outline: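 CDF1 female mice (BALB/c × DBA/2) inoculated ip with 10⁶ P388 cells on day 0. Drug given ip in 2% methanol on days 1, 5 and 9. Ten mice per dose group, with a larger control group. Body weight and survival were recorded on days 1 and 5, with toxicity taken as survivors on day 5. Mortality was followed for 30 days to give median survival time.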

Assay [19] deals with P388. The experiment in a line: Average weight change of animals between day 1 and day 5 after tumor implementation at a dose of 0.03 mg/kg/day. The gist of the method: as §6
The test system of assay [20] is P388. In words: Antitumor activity (T/C) was evaluated from the median survival time of treated mice (T) over that of control mice (C) at a dose of 0.06 mg/kg/day. In outline:
(§7)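 CDF1 female mice (BALB/c ♀ × DBA/2 ♂) given 10⁶ P388 cells ip on day 0. Drug in 2% methanol given ip on days 1, 5 and 9, 10 mice per group and more controls. Toxicity is survivors on day 5, with weight change between days 1 and 5. Mortality followed 30 days. T/C% is treated over control median survival (NCI method), significant at ≥125%.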

The subject of assay [21] is P388. In words: Antitumor activity (T/C) was evaluated from the median survival time of treated mice (T) over that of control mice (C) at a dose of 0.12 mg/kg/day. The gist of the method:
as §7

For assay [22], the system named is B16. In words: Antitumor activity against B16 melanoma from B6 D2 F1 female mice as Median survival time of treated mice at a dose of 0.03 mg/kg/day (repeated ip injections, day 1-9). The settings on record: route intraperitoneal. The gist of the method: as §1

With `COc1ccc(C[C@H]2C(=O)O[C@H](C)[C@H](NC(=O)[C@@H](CC(C)C)N(C)C(=O)C3CCCN3C(=O)[C@@H](C)O)C(=O)NC(C(C)C)[C@H](O)CC(=O)O[C@@H](C(C)C)C(=O)[C@H](C)C(=O)N[C@@H](CC(C)C)C(=O)N3CCC[C@H]3C(=O)N2C)cc1` (some centres not stated) [NORDIDEMNIN], the T/C came out at 139% in assay [1]; 52% in assay [2]; 101% in [3]; 116% in assay [4]; 117% in assay [14]; 123% in assay [20]. Besides, the T/C in [21] turned out to be 133%. Further, the Toxicity in [5], in assay [10] and in assay [18] was 1 each time. Moreover, the Body weight change in assay [6] is -0.1 g; in [7], -2.3 g; in assay [8], 0 g; in assay [9], 0 g; in assay [11] it was 0 g; in assay [15], -0.5 g. Besides, the figures for the Body weight change in assay [16], in assay [17] and in assay [19] were -1.7 g, -2.3 g and 0 g, respectively. In addition, the “median survival time, days” value stood at 27.8 in [12], 10.7 in [13] and 26.5 in assay [22].
